Test results reported in ChEMBL document CHEMBL1157871, “Synthesis and preliminary evaluation of peptidomimetic inhibitors of human beta-secretase” (Eur J Med Chem, 2010).

How the values were obtained:
[1] = molecular target: T1, Beta-secretase 1 (Homo sapiens, UniProt P56817); assay: Inhibition of human recombinant BACE1 using fluorescent peptide substrate at 10 ug/ml after 5 mins
In short: (§1)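 FRET assay using a peptide substrate carrying a fluorophore and quencher on either side of a β-secretase cleavage site. Recombinant human BACE-1 was diluted in 0.1 M sodium acetate (pH 4.0) and added to the samples, then shaken 5 min. Fluorogenic Peptide Substrate IV in the same buffer was added and shaken 5 min. Read-out: ex 320 nm/em 405 nm; activity taken as ΔF/min relative to standard.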

[2] = molecular target: T1, Beta-secretase 1; assay: Inhibition of human recombinant BACE1 using fluorescent peptide substrate after 5 mins; in short: as §1

T1 sequence (P56817 whole entry): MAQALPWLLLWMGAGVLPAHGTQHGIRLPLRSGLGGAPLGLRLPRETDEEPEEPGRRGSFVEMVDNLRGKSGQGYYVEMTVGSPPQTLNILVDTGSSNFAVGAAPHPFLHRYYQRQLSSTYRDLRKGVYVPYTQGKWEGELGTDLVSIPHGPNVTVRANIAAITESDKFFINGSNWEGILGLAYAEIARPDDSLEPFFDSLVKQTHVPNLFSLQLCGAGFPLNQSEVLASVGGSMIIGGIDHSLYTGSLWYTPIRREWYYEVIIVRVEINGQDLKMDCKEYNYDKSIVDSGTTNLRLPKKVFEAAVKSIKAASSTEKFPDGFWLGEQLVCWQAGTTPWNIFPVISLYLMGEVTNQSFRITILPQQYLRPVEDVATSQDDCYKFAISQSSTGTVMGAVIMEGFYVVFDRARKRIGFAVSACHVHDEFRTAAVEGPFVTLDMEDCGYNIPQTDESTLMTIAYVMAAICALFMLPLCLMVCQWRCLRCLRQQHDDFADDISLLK

Structure (SMILES) | inhibition [1] | IC50 [2]
CC(C)CNC(=O)[C@H](C)C[C@H](O)[C@H](CC(C)C)NC(=O)[C@H](Cc1ccccc1)NC(=O)c1ccc([N+](=O)[O-])cc1 | 1.47% | 15.7 µM
CC(C)CNC(=O)[C@H](C)C[C@H](O)[C@H](CC(C)C)NC(=O)[C@H](Cc1ccccc1)NC(=O)c1cc([N+](=O)[O-])cc([N+](=O)[O-])c1 | 0.91% | –
CC(C)CNC(=O)[C@H](C)C[C@H](O)[C@H](CC(C)C)NC(=O)[C@H](Cc1ccc([N+](=O)[O-])cc1)NC(=O)c1cccc(Cl)c1 | 25.7% | –
CC(C)CNC(=O)[C@H](C)C[C@H](O)[C@H](CC(C)C)NC(=O)[C@H](Cc1ccc([N+](=O)[O-])cc1)NC(=O)/C=C/c1ccccc1 | 37.2% | –
CC(C)CNC(=O)[C@H](C)C[C@H](O)[C@H](CC(C)C)NC(=O)[C@H](Cc1ccc([N+](=O)[O-])cc1)NC(=O)c1ccc2c(c1)OCO2 | 40.3% | –
CC(C)C[C@H](NC(=O)[C@H](CO)NC(=O)/C=C/c1ccc(C(F)(F)F)cc1)[C@@H](O)C[C@@H](C)C(=O)NCc1ccccc1 | 16.4% | –
CC(C)CNC(=O)[C@H](C)C[C@H](O)[C@H](CC(C)C)NC(=O)[C@H](Cc1ccc([N+](=O)[O-])cc1)NC(=O)c1ccc(Cl)cc1Cl | 22.2% | 4.24 µM
CC[C@H](C)[C@H](NC(=O)OC(C)(C)C)C(=O)N[C@@H](Cc1ccccc1)C(=O)N[C@@H](C(C)C)[C@@H](O)C[C@@H](C)C(=O)NCc1ccccc1 | -2.46% | –
CC(C)CNC(=O)[C@H](C)C[C@H](O)[C@H](CC(C)C)NC(=O)[C@H](Cc1ccccc1)NC(=O)/C=C/c1ccccc1 | 22.8% | –
CC(C)CNC(=O)[C@H](C)C[C@H](O)[C@H](CC(C)C)NC(=O)[C@H](Cc1ccccc1)NC(=O)c1ccc2c(c1)OCO2 | 16.2% | 8.07 µM
CC(C)CNC(=O)[C@H](C)C[C@H](O)[C@H](CC(C)C)NC(=O)[C@H](Cc1ccccc1)NC(=O)c1ccccc1 | 11.2% | 6.93 µM
CC(C)CNC(=O)[C@H](C)C[C@H](O)[C@H](CC(C)C)NC(=O)[C@H](Cc1ccccc1)NC(=O)c1cccc2ccccc12 | -0.1% | 4.67 µM
CC(C)CNC(=O)[C@H](C)C[C@H](O)[C@@H](NC(=O)[C@H](Cc1ccc([N+](=O)[O-])cc1)NC(=O)OC(C)(C)C)C(C)C | 30.1% | –
COc1ccc(CC(=O)N[C@@H](CO)C(=O)N[C@@H](CC(C)C)[C@@H](O)C[C@@H](C)C(=O)NCc2ccccc2)cc1 | 25.1% | –
CC(C)C[C@H](NC(=O)OC(C)(C)C)C(=O)N[C@@H](Cc1ccccc1)C(=O)N[C@@H](CC(C)C)[C@@H](O)C[C@@H](C)C(=O)NCc1ccccc1 | 0.91% | –
CC(C)[C@H](NC(=O)[C@H](CO)NC(=O)OC(C)(C)C)[C@@H](O)C[C@@H](C)C(=O)NCc1ccccc1 | 50.5% | –

Structure (SMILES) | inhibition [1] | IC50 [2]
CC(C)CNC(=O)[C@H](C)C[C@H](O)[C@H](CC(C)C)NC(=O)[C@H](Cc1ccc([N+](=O)[O-])cc1)NC(=O)c1ccc([N+](=O)[O-])cc1 | 10.5% | 2.64 µM
CC(C)[C@H](NC(=O)[C@H](Cc1ccccc1)NC(=O)OC(C)(C)C)[C@@H](O)C[C@@H](C)C(=O)NCc1ccccc1 | 23% | –
CC(C)CNC(=O)[C@H](C)C[C@H](O)[C@H](CC(C)C)NC(=O)[C@H](Cc1ccccc1)NC(=O)c1ccc(Cl)cc1Cl | 20.3% | –
CC(C)CNC(=O)[C@H](C)C[C@H](O)[C@H](CC(C)C)NC(=O)[C@H](Cc1ccccc1)NC(=O)[C@H](CC(C)C)NC(=O)OC(C)(C)C | 54.6% | 2.31 µM
CC(C)CNC(=O)[C@H](C)C[C@H](O)[C@H](CC(C)C)NC(=O)[C@H](Cc1ccccc1)NC(=O)c1cccc(Cl)c1 | 16.9% | –
CC[C@H](C)[C@H](NC(=O)OC(C)(C)C)C(=O)N[C@@H](Cc1ccccc1)C(=O)N[C@@H](CC(C)C)[C@@H](O)C[C@@H](C)C(=O)NCC(C)C | -0.71% | –
CC(C)CNC(=O)[C@H](C)C[C@H](O)[C@H](CC(C)C)NC(=O)[C@H](Cc1ccc([N+](=O)[O-])cc1)NC(=O)c1cccc2ccccc12 | -4.43% | –
CC(C)CNC(=O)[C@H](C)C[C@H](O)[C@H](CC(C)C)NC(=O)[C@H](Cc1ccccc1)NC(=O)[C@@H](NC(=O)OC(C)(C)C)C(C)C | -2.37% | –
COc1ccc(C(=O)N[C@@H](Cc2ccccc2)C(=O)N[C@@H](CC(C)C)[C@@H](O)C[C@@H](C)C(=O)NCC(C)C)cc1OC | 14.7% | –
CC(C)CNC(=O)[C@H](C)C[C@H](O)[C@H](CC(C)C)NC(=O)[C@H](Cc1ccc([N+](=O)[O-])cc1)NC(=O)/C=C/c1ccc(C(F)(F)F)cc1 | 0.13% | 3.79 µM
CC(C)[C@H](NC(=O)OC(C)(C)C)C(=O)N[C@@H](Cc1ccccc1)C(=O)N[C@@H](C(C)C)[C@@H](O)C[C@@H](C)C(=O)NCc1ccccc1 | -1.56% | –
CC(C)CNC(=O)[C@H](C)C[C@H](O)[C@H](CC(C)C)NC(=O)[C@H](Cc1ccccc1)NC(=O)/C=C/c1ccc(C(F)(F)F)cc1 | 59.7% | 19.5 µM
CC(C)CNC(=O)[C@H](C)C[C@H](O)[C@@H](NC(=O)[C@H](Cc1ccccc1)NC(=O)OC(C)(C)C)C(C)C | 25.8% | –
CC(C)CNC(=O)[C@H](C)C[C@H](O)[C@H](CC(C)C)NC(=O)[C@H](Cc1ccc([N+](=O)[O-])cc1)NC(=O)c1cc([N+](=O)[O-])cc([N+](=O)[O-])c1 | 7.61% | –
COc1ccc(C(=O)N[C@@H](Cc2ccc([N+](=O)[O-])cc2)C(=O)N[C@@H](CC(C)C)[C@@H](O)C[C@@H](C)C(=O)NCC(C)C)cc1OC | 18.3% | 3.81 µM
